In ChEMBL document CHEMBL2384977, “Synthesis and biological evaluation of novel styryl benzimidazole derivatives as probes for imaging of neurofibrillary tangles in Alzheimer's disease” (Bioorg Med Chem, 2013):
Activity calls are given as the source filed them. The rule behind the calls is not given here.

Tests used:
[1] = species: Homo sapiens; experiment: Selectivity ratio of Kd(app) for amyloid beta (1 to 42) (unknown origin) aggregates to Kd(app) for recombinant human tau (441 amino acid residues) aggregates
Method in brief: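 Human 441-aa tau, expressed in E. coli, was aggregated at 1 mg/mL (MES pH 6.8, 0.1 mg/mL heparin, 37 °C, 3 days, shaking). Aβ1–42 was aggregated at 0.25 mg/mL (PBS pH 7.4, 37 °C, 42 h). Aggregates were incubated 30 min at room temperature with ligand, and fluorescence read at ex 440 nm, em 510 nm (tau) or 480 nm (Aβ). Apparent Kd came from saturation curves over six independent experiments, and the ratio is Kd(Aβ)/Kd(tau).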

[2] = molecular target: T1, Amyloid-beta precursor protein (Homo sapiens, UniProt P05067); experiment: Binding affinity to amyloid beta (1 to 42) (unknown origin) aggregates assessed as apparent dissociation constant after 30 mins by fluorescence spectroscopic analysis; details: read-out: Kd(app)
T1 sequence (P05067 whole entry): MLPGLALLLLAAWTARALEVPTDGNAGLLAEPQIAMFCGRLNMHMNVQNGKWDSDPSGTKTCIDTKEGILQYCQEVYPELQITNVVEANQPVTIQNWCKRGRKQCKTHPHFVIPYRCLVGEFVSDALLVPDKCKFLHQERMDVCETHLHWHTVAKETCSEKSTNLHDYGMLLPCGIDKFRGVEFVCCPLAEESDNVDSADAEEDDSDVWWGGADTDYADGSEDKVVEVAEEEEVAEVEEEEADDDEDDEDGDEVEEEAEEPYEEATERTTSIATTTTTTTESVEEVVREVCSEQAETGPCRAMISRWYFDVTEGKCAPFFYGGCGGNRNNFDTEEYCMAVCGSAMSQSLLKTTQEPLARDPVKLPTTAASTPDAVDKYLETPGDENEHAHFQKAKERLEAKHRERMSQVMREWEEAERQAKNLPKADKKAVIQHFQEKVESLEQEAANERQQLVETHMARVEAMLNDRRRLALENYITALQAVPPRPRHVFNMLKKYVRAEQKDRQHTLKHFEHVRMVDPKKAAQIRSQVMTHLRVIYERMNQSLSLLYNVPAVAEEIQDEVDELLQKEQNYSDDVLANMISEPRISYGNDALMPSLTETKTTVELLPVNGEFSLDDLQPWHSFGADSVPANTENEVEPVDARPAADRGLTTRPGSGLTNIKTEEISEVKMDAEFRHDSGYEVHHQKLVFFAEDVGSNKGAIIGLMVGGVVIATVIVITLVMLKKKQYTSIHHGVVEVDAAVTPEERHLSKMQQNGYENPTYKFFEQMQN
Method in brief: (§1)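 Tau: human 441-aa tau expressed in E. coli, aggregated at 1 mg/mL in MES buffer pH 6.8 with 0.1 mg/mL heparin, 37 °C for 3 days with shaking. Abeta1-42 aggregated at 0.25 mg/mL in PBS pH 7.4, 37 °C for 42 h with shaking. Aggregates at final 10 µg/mL were incubated with ligand (final 0.02–10 µM) for 30 min at room temperature. Apparent Kd was taken from fluorescence saturation curves at ex 440 nm, em 510 nm (tau) or em 480 nm (Abeta). Mean ± SEM of six independent experiments.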

[3] = molecular target: T2, Microtubule-associated protein tau (Homo sapiens, UniProt P10636); experiment: Binding affinity to recombinant human tau (441 amino acid residues) aggregates expressed in Escherichia coli assessed as apparent dissociation constant after 30 mins by fluorescence spectroscopic analysis; details: read-out: Kd(app); method in brief: as §1
T2 sequence (P10636 whole entry): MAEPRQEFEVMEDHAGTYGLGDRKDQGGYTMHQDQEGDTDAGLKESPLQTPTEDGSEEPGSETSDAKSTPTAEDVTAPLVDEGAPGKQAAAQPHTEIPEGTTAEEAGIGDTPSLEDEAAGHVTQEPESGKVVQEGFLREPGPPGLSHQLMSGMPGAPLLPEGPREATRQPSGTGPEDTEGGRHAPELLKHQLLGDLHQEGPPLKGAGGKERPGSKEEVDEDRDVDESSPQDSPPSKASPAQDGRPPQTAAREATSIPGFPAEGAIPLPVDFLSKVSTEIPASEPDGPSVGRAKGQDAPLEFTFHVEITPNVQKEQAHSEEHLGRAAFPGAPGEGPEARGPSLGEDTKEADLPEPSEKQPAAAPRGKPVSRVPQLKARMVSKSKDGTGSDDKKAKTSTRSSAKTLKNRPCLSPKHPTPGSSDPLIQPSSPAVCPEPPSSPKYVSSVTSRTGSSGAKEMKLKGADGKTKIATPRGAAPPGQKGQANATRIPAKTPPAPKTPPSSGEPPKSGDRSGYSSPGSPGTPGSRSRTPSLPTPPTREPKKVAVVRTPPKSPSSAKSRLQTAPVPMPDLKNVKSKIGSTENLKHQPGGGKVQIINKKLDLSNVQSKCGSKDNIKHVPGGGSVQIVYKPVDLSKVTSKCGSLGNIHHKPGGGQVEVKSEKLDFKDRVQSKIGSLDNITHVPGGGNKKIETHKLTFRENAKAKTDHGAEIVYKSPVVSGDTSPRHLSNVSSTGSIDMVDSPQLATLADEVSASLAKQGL

[4] = molecular target: T2, Microtubule-associated protein tau; experiment: Binding affinity to hyperphosphorylated tau protein in entorhinal cortex of alzheimer disease patient brain at 300 uM after 30 mins by fluorescence microscopic analysis; format: tissue-based
Method in brief: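 Deparaffinized entorhinal cortex section from the same AD patient, incubated 30 min with ligand in 50% ethanol, then washed 30 s in ethanol. Imaged by fluorescence microscopy (excitation 450–490 nm, emission 510–560 nm). Spots were matched to Thioflavin S staining of the same patient's section.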

[5] = molecular target: T1, Amyloid-beta precursor protein; experiment: Binding affinity to amyloid beta (1 to 42) in alzheimer disease patient brain by immunohistochemical staining analysis; details: tested as the 125I-labelled form
Method in brief: (§2)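 Autoradiography on 6-µm deparaffinized paraffin serial sections from an autopsy-confirmed AD case; control brain section also run. [125I]SBIM-3 (92.5 kBq/100 µL) for 1 h at room temperature, 50% EtOH for 2 h, water wash 30 s, then imaging plate exposure overnight. Labelling was compared with adjacent sections immunostained for phospho-tau (AT8) or Aβ1–42 (BC05).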

[6] = molecular target: T2, Microtubule-associated protein tau; experiment: Binding affinity to hyperphosphorylated tau protein in alzheimer disease patient brain by immunohistochemical staining analysis; details: tested as the 125I-labelled form; method in brief: as §2
[7] = 1-Octanol-PBS buffer partition coefficient, log P of the compound at 0.37 MBq after 2 mins by gamma counting analysis; format: physicochemical
[8] = system: Brain; experiment: Ratio of drug level in ddY mouse brain at 13.2 to 20.6 kBq, iv measured at 2 mins to drug level in ddY mouse brain at 13.2 to 20.6 kBq, iv measured at 60 mins; format: ADME, organism-based; details: in vivo
Method in brief: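 Tail-vein injection of the 125I tracer (13.2–20.6 kBq, saline with ethanol) into male 5-week-old ddY mice. The ratio is brain uptake (%ID/g) at 2 min divided by brain uptake at 60 min, from groups of 5 animals.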

| Selectivity ratio [1] | Kd [2] [nM] | Kd [3] [nM] | Activity [4] | Activity [5] | Activity [6] | logP at 2 min [7] | Ratio [8] | SMILES |
| --- | --- | --- | --- | --- | --- | --- | --- | --- |
| 2.73 | 820 | 300 | Active | Active | Active |  |  | CN(C)c1ccc(/C=C/c2nc3ccc(I)cc3[nH]2)cc1 |
|  |  |  |  |  |  | 3.84 | 0.33 | CN(C)c1ccc(/N=N/c2nc3ccc([125I])cc3s2)cc1 |
